Experimental data taken from ChEMBL document CHEMBL1773068, “Drug to genome to drug: discovery of new antiplasmodial compounds” (J Med Chem, 2011).
Calls of active or inactive are those of the source. No cut-off for these calls is given here.

Key:
[1] = test system: Plasmodium falciparum; assay: Antiplasmodial activity against chloroquine-susceptible Plasmodium falciparum GHA strain infected in human erythrocytes after 72 hrs by spectrophotometry; assay type: functional, organism-based
In short: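 P. falciparum cultured in human A+ erythrocytes in RPMI-1640 with 10% human serum, 37 °C, low oxygen (3% O2, 4% CO2, 93% N2). Infected red cell suspension (1% parasitemia, 2% hematocrit) incubated with compounds 72 h, then frozen. Growth read by Malstat method: NBT/PES added, 2 h in dark, absorbance at 655 nm. IC50 from duplicate determinations.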

[2] = test system: MRC5; assay: Cytotoxicity against human MRC5 SV2 cells after 72 hrs; assay type: cell-based; conditions: MRC5, 72 h
In short: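 MRC-5 SV2 human fetal lung fibroblasts grown in MEM with L-glutamine, NaHCO3 and 5% FCS at 37 °C, 5% CO2. 10^4 cells/well seeded onto prediluted compounds, 72 h at 37 °C. Viability by resazurin added for 24 h, fluorescence at ex 530/em 590 nm. IC50 from duplicate determinations.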

[3] = test system: Plasmodium falciparum; assay: Inhibition of Plasmodium falciparum GHA strain PDE assessed as inhibition of cGMP hydrolysis at 20 uM after 6 hrs by time resolved fluorescence resonance energy transfer-based assay
In short: (§1)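 Parasite lysate (2 μL, ~400 000 parasites) incubated with cGMP (150 nM) and inhibitor at 20 μM (4% DMSO final) for 6 h at 37 °C. Buffer: 50 mM Tris-HCl pH 7.4, 6 mM MgCl2, 1 mM MnCl2, 4 mM DTT. Residual cGMP measured by competitive HTRF (d2-labelled cGMP vs anti-cGMP cryptate), 665/620 nm ratio after 1 h at room temperature. Duplicates, each read twice.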

[4] = test system: Plasmodium falciparum; assay: Inhibition of Plasmodium falciparum GHA strain PDE assessed as inhibition of cAMP hydrolysis at 20 uM after 6 hrs by time resolved fluorescence resonance energy transfer-based assay
In short: as §1, with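 “cAMP” for “cGMP”, “anti-cAMP” for “anti-cGMP”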

IC50 ([1]; read-out: IC50) | inhibition [3] | inhibition [4] | IC50 ([1]; read-out: pIC50 (converted)) | Compound | IC50 [2]
> 64 µM |  |  |  | O=C1[C@H]2Cc3c([nH]c4ccccc34)[C@@H](c3ccc4c(c3)OCO4)N2C(=O)CN1c1cccc(Cl)c1 | > 64 µM
7 µM |  |  |  | CN(CCN1CC(=O)N2[C@H](c3ccc4c(c3)OCO4)c3[nH]c4ccccc4c3C[C@@H]2C1=O)Cc1ccccc1 | > 64 µM
8 µM |  |  |  | CN(CCCN1CC(=O)N2[C@H](c3ccc4c(c3)OCO4)c3[nH]c4ccccc4c3C[C@@H]2C1=O)Cc1ccccc1 | 8 µM
> 64 µM |  |  |  | CCCCc1ccc(N2CC(=O)N3[C@H](c4ccc5c(c4)OCO5)c4[nH]c5ccccc5c4C[C@@H]3C2=O)cc1 | > 64 µM
22 µM |  |  |  | O=C1[C@H]2Cc3c([nH]c4ccccc34)[C@@H](c3ccc4c(c3)OCO4)N2C(=O)CN1c1cccnc1 | > 64 µM
50 µM |  |  |  | O=C1[C@H]2Cc3c([nH]c4ccccc34)[C@H](c3ccc4c(c3)OCO4)N2C(=O)CN1[C@@H]1CCN(Cc2ccccc2)C1 | > 64 µM
> 64 µM |  |  |  | NN1CC(=O)N2[C@H](c3ccc4c(c3)OCO4)c3[nH]c4ccccc4c3C[C@@H]2C1=O | > 64 µM
1 µM | 60% | Active |  | O=C1[C@H]2Cc3c([nH]c4ccccc34)[C@@H](c3ccc4c(c3)OCO4)N2C(=O)CN1C1CCN(Cc2ccccc2)CC1 | 7 µM
> 64 µM |  |  |  | Cc1cccc(N2CC(=O)N3[C@H](c4ccc5c(c4)OCO5)c4[nH]c5ccccc5c4C[C@@H]3C2=O)c1 | > 64 µM
0.5 µM | 60% | Active | 0.501 µM | O=C1[C@H]2Cc3c([nH]c4ccccc34)[C@@H](c3ccc4c(c3)OCO4)N2C(=O)CN1[C@@H]1CCN(Cc2ccccc2)C1 | 10 µM
> 64 µM |  |  |  | COc1ccc(N2CC(=O)N3[C@H](c4ccc5c(c4)OCO5)c4[nH]c5ccccc5c4C[C@@H]3C2=O)cc1 | > 64 µM
> 64 µM |  |  |  | O=C1NCC(=O)N2[C@H](c3ccc4c(c3)OCO4)c3[nH]c4ccccc4c3C[C@H]12 [NORTADALAFIL] | > 64 µM
25 µM |  |  |  | O=C1N[C@@H](Cc2c[nH]c3ccccc23)C(=O)N2[C@H](c3ccc4c(c3)OCO4)c3[nH]c4ccccc4c3C[C@H]12 | 35 µM
60 µM |  |  |  | O=C1[C@H]2Cc3c([nH]c4ccccc34)[C@@H](c3ccc4c(c3)OCO4)N2C(=O)CN1c1ccc(Cl)cc1 | > 64 µM
60 µM |  |  |  | CC(C)(C)OC(=O)CC[C@@H]1NC(=O)[C@H]2Cc3c([nH]c4ccccc34)[C@@H](c3ccc4c(c3)OCO4)N2C1=O | > 64 µM
> 64 µM |  |  |  | O=C1[C@H]2Cc3c([nH]c4ccccc34)[C@@H](c3ccc4c(c3)OCO4)N2C(=O)CN1c1ccccc1 | > 64 µM
> 64 µM |  |  |  | O=C1[C@H]2Cc3c([nH]c4ccccc34)[C@@H](c3ccc4c(c3)OCO4)N2C(=O)CN1c1cccs1 | > 64 µM
4 µM |  |  |  | NCCCC[C@H]1NC(=O)[C@H]2Cc3c([nH]c4ccccc34)[C@@H](c3ccc4c(c3)OCO4)N2C1=O | > 64 µM
> 64 µM |  |  |  | O=C1N[C@@H](COCc2ccccc2)C(=O)N2[C@H](c3ccc4c(c3)OCO4)c3[nH]c4ccccc4c3C[C@H]12 | > 64 µM
10 µM |  |  |  | O=C1[C@H]2Cc3c([nH]c4ccccc34)[C@@H](c3ccc4c(c3)OCO4)N2C(=O)CN1[C@H]1CCN(Cc2ccccc2)C1 | > 64 µM
> 64 µM |  |  |  | O=C1[C@H]2Cc3c([nH]c4ccccc34)[C@@H](c3ccc4c(c3)OCO4)N2C(=O)CN1c1ccsc1 | > 64 µM
16 µM |  |  |  | O=C1[C@H]2Cc3c([nH]c4ccccc34)[C@@H](c3ccc4c(c3)OCO4)N2C(=O)CN1CCc1ccc(O)cc1 | > 64 µM
> 64 µM |  |  |  | CN1CC(=O)N2[C@H](c3ccc4c(c3)OCO4)c3[nH]c4ccccc4c3C[C@@H]2C1=O [TADALAFIL] | > 64 µM
0.97 µM |  |  |  | O=C1[C@H]2Cc3c([nH]c4ncccc34)[C@@H](c3ccc4c(c3)OCO4)N2C(=O)CN1[C@@H]1CCN(Cc2ccccc2)C1 | 22 µM

The remaining lines, values behind:

Compound | IC50 ([1]; read-out: IC50) | inhibition [3] | inhibition [4] | IC50 ([1]; read-out: pIC50 (converted)) | IC50 [2]
O=C1[C@H]2Cc3c([nH]c4cc(F)ccc34)[C@@H](c3ccc4c(c3)OCO4)N2C(=O)CN1[C@@H]1CCN(Cc2ccccc2)C1 (mixture of isomers) | 1.26 µM |  |  |  | 16 µM
Cn1c2c(c3ccccc31)C[C@@H]1C(=O)N([C@@H]3CCN(Cc4ccccc4)C3)CC(=O)N1[C@@H]2c1ccc2c(c1)OCO2 | 9 µM |  |  |  | > 64 µM
O=C1[C@H]2Cc3c([nH]c4ccccc34)[C@@H](c3ccc4c(c3)OCO4)N2C(=O)CN1c1ccc(C(F)(F)F)cc1 | > 64 µM |  |  |  | > 64 µM
O=C1[C@H]2Cc3c([nH]c4ccccc34)[C@@H](c3ccc4c(c3)OCO4)N2C(=O)CN1c1ccc(CN2CCOCC2)cc1 | 19 µM |  |  |  | > 64 µM
CC(C)(C)OC(=O)N1CCN(Cc2cccc(N3CC(=O)N4[C@H](c5ccc6c(c5)OCO6)c5[nH]c6ccccc6c5C[C@@H]4C3=O)c2)CC1 | 23 µM |  |  |  | > 64 µM
O=C1[C@H]2Cc3c([nH]c4ccccc34)[C@@H](c3ccc4c(c3)OCO4)N2C(=O)CN1Cc1ccc(N2CCOCC2)cc1 | 9 µM |  |  |  | > 64 µM
O=C1[C@H]2Cc3c([nH]c4ccccc34)[C@@H](c3ccc4c(c3)OCO4)N2C(=O)CN1c1cncnc1 | 56 µM |  |  |  | > 64 µM
CCCCN1CC(=O)N2[C@H](c3ccc4c(c3)OCO4)c3[nH]c4ccccc4c3C[C@@H]2C1=O | > 64 µM |  |  |  | > 64 µM
O=C1[C@H]2Cc3c([nH]c4ccccc34)[C@@H](c3ccc4c(c3)OCO4)N2C(=O)CN1CCCn1ccnc1 | 9 µM |  |  |  | > 64 µM
OCCN(CCO)c1nc(N2CCCCC2)c2nc(N(CCO)CCO)nc(N3CCCCC3)c2n1 [DIPYRIDAMOLE] | 64 µM | Active | Active |  | 
O=C1[C@H]2Cc3c([nH]c4ccccc34)[C@@H](c3ccc4c(c3)OCO4)N2C(=O)CN1[C@@H]1CCNC1 | 12 µM |  |  |  | > 64 µM
O=C1[C@H]2Cc3c([nH]c4ccccc34)[C@@H](c3ccc4c(c3)OCO4)N2C(=O)CN1C1CCNCC1 | 32 µM |  |  |  | > 64 µM
Cn1ccnc1CN1CCC(N2CC(=O)N3[C@H](c4ccc5c(c4)OCO5)c4[nH]c5ccccc5c4C[C@@H]3C2=O)CC1 | 4 µM |  |  |  | 62 µM
O=C1[C@H]2Cc3c([nH]c4ccccc34)[C@@H](c3ccc4c(c3)OCO4)N2C(=O)CN1c1ccc(N2CCNCC2)cc1 | 7 µM |  |  |  | 8 µM
O=C1[C@H]2Cc3c([nH]c4ccccc34)[C@@H](c3ccc4c(c3)OCO4)N2C(=O)CN1CCN1CCOCC1 | 22 µM |  |  |  | > 64 µM
CC(C)(C)OC(=O)N1CCN(c2ccc(N3CC(=O)N4[C@H](c5ccc6c(c5)OCO6)c5[nH]c6ccccc6c5C[C@@H]4C3=O)cc2)CC1 | > 64 µM |  |  |  | > 64 µM
O=C1[C@H]2Cc3c([nH]c4ccc(F)cc34)[C@@H](c3ccc4c(c3)OCO4)N2C(=O)CN1[C@@H]1CCN(Cc2ccccc2)C1 (mixture of isomers) | 1.7 µM |  |  |  | 17.8 µM
O=C1[C@H]2Cc3c([nH]c4ccccc34)[C@@H](c3ccc4c(c3)OCO4)N2C(=O)CN1c1cccc(CN2CCNCC2)c1 | 10 µM |  |  |  | 8 µM
O=C1[C@H]2Cc3c([nH]c4ccc(Br)cc34)[C@@H](c3ccc4c(c3)OCO4)N2C(=O)CN1[C@@H]1CCN(Cc2ccccc2)C1 (mixture of isomers) | 7 µM |  |  |  | 10 µM
CCCOc1ccccc1-c1nc2[nH]nnc2c(=O)[nH]1 [ZAPRINAST] | 35 µM | Active | Active |  | 
